A selection: hits, their analogues and other compounds. The true share with any hit is near 2.3%.
TRPC4 potent: allosteric potentiators of mouse TRPC4 channel; Q9QUQ5; 0.42% of 310,000 active; HEK293 TRPC4beta/mu-opioid, DAMGO EC20, Fluo-4 Ca2+ flux; stronger effect = higher value; B-score at 10 µM;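 active = B-score of calcium response area above 5 SD of library B-scores, with initial fluorescence ratio within 5 SD of library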;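 also: B-score of integrated fluorescence ratio over time as area under calcium response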
Target sequence (Q9QUQ5 whole entry, looked up): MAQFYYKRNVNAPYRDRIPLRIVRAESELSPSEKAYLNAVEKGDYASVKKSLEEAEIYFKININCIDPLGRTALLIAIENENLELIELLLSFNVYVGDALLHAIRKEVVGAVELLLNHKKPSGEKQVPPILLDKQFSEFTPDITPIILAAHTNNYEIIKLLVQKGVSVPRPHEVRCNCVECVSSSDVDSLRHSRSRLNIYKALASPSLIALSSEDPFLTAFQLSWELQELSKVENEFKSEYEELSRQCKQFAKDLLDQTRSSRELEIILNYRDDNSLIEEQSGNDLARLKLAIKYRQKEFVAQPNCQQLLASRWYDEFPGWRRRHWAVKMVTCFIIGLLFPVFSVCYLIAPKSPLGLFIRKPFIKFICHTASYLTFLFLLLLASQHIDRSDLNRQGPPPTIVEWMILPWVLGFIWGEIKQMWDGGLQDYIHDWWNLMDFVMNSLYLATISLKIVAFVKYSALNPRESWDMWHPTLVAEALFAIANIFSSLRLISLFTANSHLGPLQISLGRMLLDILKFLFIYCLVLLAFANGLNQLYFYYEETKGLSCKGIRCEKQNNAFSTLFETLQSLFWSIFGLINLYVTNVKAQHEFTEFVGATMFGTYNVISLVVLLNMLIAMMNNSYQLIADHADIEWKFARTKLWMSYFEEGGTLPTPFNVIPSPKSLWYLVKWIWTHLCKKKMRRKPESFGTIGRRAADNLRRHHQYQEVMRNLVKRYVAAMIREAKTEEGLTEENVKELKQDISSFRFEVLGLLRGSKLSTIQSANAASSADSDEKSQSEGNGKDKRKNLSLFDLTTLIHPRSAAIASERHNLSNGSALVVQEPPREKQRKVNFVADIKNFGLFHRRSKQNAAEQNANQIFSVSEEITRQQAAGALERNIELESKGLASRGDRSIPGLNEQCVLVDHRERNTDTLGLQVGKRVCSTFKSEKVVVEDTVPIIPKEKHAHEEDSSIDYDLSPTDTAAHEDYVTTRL
TRPC6 act: mouse TRPC6 channel activation; HEK293-TRPC6 membrane potential dye fluorescence; stronger effect = higher value; B-score at 10 µM; 0.13% of 310,000 active;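 active = B-score of the integrated fluorescence ratio above library mean plus 3 SD, and starting fluorescence ratio within library mean plus 5 SD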;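 also: higher score means more depolarization so channel activation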
TRPC6 inh: mouse TRPC6 channel inhibition. Q61143. HEK293-TRPC6, membrane potential dye, ACh-evoked depolarization; stronger effect = lower value. B-score at 10 µM. 1.1% of 310,000 active. AID 2553;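 active = B-score under library mean minus 3 SD, initial fluorescence not abnormally high, positive integrated signal ratio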;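 also: B-score derived from integrated fluorescence ratio over the kinetic read; more negative B-score means stronger inhibition of depolarization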
TRPC4 agonist: activators of mouse TRPC4 channel | HEK293 TRPC4beta/mu-opioid, Fluo4 calcium fluorescence; stronger effect = higher value | Q9QUQ5 | B-score at 10 µM | 0.49% of 310,000 active;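 active = B-score above 5 SD of library B-scores, and initial fluorescence ratio not above library mean plus 5 SD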;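 also: positive B-score marks a calcium rise read as TRPC4 activation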
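Assay system: HEK293 stable line with TRPC4beta plus mu-opioid receptor. Times: dye 45 min RT, read 110 s. Measured by: kinetic Fluo4 calcium fluorescence. Measure: B score of integrated ratio. Controls: assay buffer as low control, maximal DAMGO as high control.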
TRPC4 inh: inhibitors of mouse TRPC4 channel; B-score at 10 µM; 0.39% of 300,000 active; Q9QUQ5; HEK293 TRPC4beta/mu-opioid, DAMGO-evoked Fluo4 calcium flux; stronger effect = lower value;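 active = B-score over 3 SD under the library average, no early fluorescence shift, positive overall ratio signal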
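System: stable TRPC4beta/mu-opioid receptor HEK293 cells; Dosing: single-point compound dosing; Measured by: Fluo4 Ca2+ flux fluorescence; Read-out basis: per-well B score of integrated baseline-normalized Fluo4 ratio.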
TRPC4 sel inh 2: second check of whether TRPC6 inhibitors also affect mouse TRPC4; 42% of 920 active; inhibition, % at 10 µM; HEK293 TRPC4/MOR, membrane potential dye fluorescence; channel activated by saturating DAMGO dose; AID 2776; shares compounds with TRPC6 inh;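 active = compounds whose fluorescence signal differed from control wells by over 3 SD, either direction, in both duplicate plates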
TRPC4 spec: mouse TRPC4 off-target activity of TRPC6 inhibitors | shares compounds with TRPC6 inh | AID 2777 | activity change, negative = inhibition, % at 10 µM | 61% of 920 active | HEK293 TRPC4/mu-opioid, membrane potential fluorescence;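 active = rise or fall in signal beyond 3 SD of buffer-only wells in both replicate plates, either sign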;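 also: integrated kinetic ratio of fluorescence range over baseline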
HEK293 MPD ctr 2-1: parental HEK293 nonspecific activity of TRPC6 inhibitors, second screen; shares compounds with TRPC6 inh; parental HEK293 membrane potential dye fluorescence; maximal acetylcholine challenge after compound addition; signal change vs control, % at 10 µM; 31% of 920 active; AID 2779;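 active = membrane potential signal moving either way by over 3 SD of the maximum-effect control, in both duplicate plates, meaning non-specific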
HEK293 MPD ctr-1: checks TRPC6 inhibitor effects in parental HEK293 cells; 60% of 920 active; AID 2780; membrane potential signal change, % at 10 µM; parental HEK293 membrane potential dye fluorescence; shares compounds with TRPC6 inh;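 active = membrane potential signal shifting up or down by more than 3 SD of buffer-only wells, on both duplicate plates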
HEK293 MPD ctr-2: checks TRPC6 modulator effects in parental HEK293 cells. AID 488924. membrane potential dye fluorescence. shares compounds with TRPC6 inh. membrane potential signal change, % at 10 µM. 51% of 2,400 active;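 active = membrane potential signal moves up or down beyond 5 SD from buffer-only wells, on both duplicate plates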
HEK293 MPD ctr 2-2: parental HEK293 nonspecific activity of TRPC6 modulators, second screen; shares compounds with TRPC6 inh; membrane potential dye fluorescence; after compound, maximal acetylcholine stimulation; inhibition, % at 10 µM; 14% of 2,400 active; AID 488926;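 active = membrane potential signal drops by more than 5 SD from the mean control signal, in both duplicate plates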;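 also: plate controls were acetylcholine ECmax control wells for no effect and buffer only wells for full effect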
TRPC4 ctr mod: tests whether TRPC6 modulators also affect mouse TRPC4; shares compounds with TRPC6 inh; HEK293 TRPC4/mu-opioid, membrane potential fluorescence; AID 488927; 69% of 2,400 active; percent change from control (negative = decrease, positive = increase), % at 10 µM;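 active = membrane potential signal moved up or down beyond 5 SD of buffer control wells, in both duplicate plates, actives on both sides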;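 also: plate controls were assay buffer wells for no effect and DAMGO maximal-effect wells for full effect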
TRPC4/MOR inh 2: mouse TRPC4 off-target activity of TRPC6 modulators, second screen | shares compounds with TRPC6 inh | HEK293 TRPC4/mu-opioid, membrane potential dye fluorescence; stimulated with maximal-effect DAMGO | inhibition, % at 10 µM | 55% of 2,400 active;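 active = drop in membrane potential signal beyond 5 SD of the control wells in both duplicate plates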;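 also: TRPC4 counter screen for TRPC6 hits run under conditions tuned for TRPC6 not TRPC4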
TRPC6 inh conf: mouse TRPC6 inhibitor confirmation; shares compounds with TRPC6 inh; HEK293-TRPC6, membrane potential dye, ACh-evoked depolarization; inhibition, % at 10 µM; 43% of 3,300 active;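 active = fluorescence ratio falls more than 5 SD below the full-stimulation control mean, in both duplicate runs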;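 also: integrated fluorescence ratio of peak minus minimum over baseline after agonist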
TRPC6 act conf: confirmation of mouse TRPC6 activators; shares compounds with TRPC6 inh; HEK293-TRPC6 membrane potential dye fluorescence, FDSS; activation, % at 10 µM; 11% of 2,800 active;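 active = ratio signal rise beyond 5 SD above unstimulated control wells' mean, seen in both duplicate runs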;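 also: plate controls were buffer EC0 wells for no effect and acetylcholine ECmax response for full effect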
An asterisk follows results filed as active; i = inactive; . = no result given.

SMILES	TRPC4 potent	TRPC6 act	TRPC6 inh	TRPC4 agonist	TRPC4 inh	HEK293 MPD ctr-2	HEK293 MPD ctr 2-2	TRPC4 ctr mod	TRPC4/MOR inh 2	TRPC6 inh conf	others
CCC1=[N+](C)c2cccc3cccc(c23)N1C	i	i	-6*	i	i	-344%*	i	-52%*	47%*	42%*	TRPC6 act conf=i
COc1cc([N+](=O)[O-])ccc1-c1ccc(/C=N\n2cnnc2)o1	i	i	-9.3*	i	i	i	i	-61%*	39%*	i	TRPC6 act conf=i
CC(C)CNC(=S)Nc1ccc(S(N)(=O)=O)cc1	i	i	i	i	i	.	.	.	.	.
Cc1ccc(-c2nc(C(=O)NCCCN(C)C)cc3c2[nH]c2ccccc23)cc1	i	i	-9.8*	i	i	.	.	.	.	78%*	TRPC4 sel inh 2=30%*;TRPC4 spec=-21%*;HEK293 MPD ctr 2-1=30%*;HEK293 MPD ctr-1=-255%*;TRPC6 act conf=i
Cc1cc(C)nc(/N=C(\N)Nc2ccc(CC(=O)OC(C)C)cc2)n1	i	i	i	i	i	.	.	.	.	.
CC(=O)c1cc2c(cc1NC(=O)c1ccccc1C)OCO2	i	i	i	i	i	.	.	.	.	.
CCOC(=O)N1CCN(S(=O)(=O)c2ccc(OCC)c3ccccc23)CC1	i	i	-7.8*	i	i	.	.	.	.	i	TRPC4 sel inh 2=i;TRPC4 spec=i;HEK293 MPD ctr 2-1=i;HEK293 MPD ctr-1=i;TRPC6 act conf=i
CCCCn1c(=N)n(CC(O)COc2cccc(C)c2)c2ccccc21 (configuration not stated)	i	i	-6.7*	i	i	.	.	.	.	i	TRPC4 sel inh 2=38%*;TRPC4 spec=40%*;HEK293 MPD ctr 2-1=270%*;HEK293 MPD ctr-1=23%*
CC(C)(C)c1cc(C(=O)C[n+]2ccc(C(=O)NCCCO)cc2)cc(C(C)(C)C)c1O	i	i	i	i	i	.	.	.	.	.
O=C(O)CCC(=O)N1CCN(Cc2ccc3c(c2)OCO3)CC1	i	i	-6.8*	i	i	.	.	.	.	i	TRPC4 sel inh 2=i;TRPC4 spec=i;HEK293 MPD ctr 2-1=i;HEK293 MPD ctr-1=i;TRPC6 act conf=i
COc1ccc(N2CCN(C(=O)CCS(=O)(=O)c3ccc(C)cc3)CC2)cc1	i	i	i	i	i	.	.	.	.	.
O=C(NCc1ccco1)c1cc2cc3ccc(Cl)cc3nc2o1	i	i	i	i	i	.	.	.	.	.
CN1CCN(NC(=O)CN2C(=O)/C(=C/c3ccccc3Cl)SC2=S)CC1	i	i	-8.3*	i	i	.	.	.	.	61%*	TRPC4 sel inh 2=64%*;TRPC4 spec=i;HEK293 MPD ctr 2-1=i;HEK293 MPD ctr-1=-130%*;TRPC6 act conf=i
CCCN1CCN(CCCNC(=O)c2ccc(CS(=O)c3ccc(OC)cc3)o2)CC1 (configuration not stated)	i	i	i	i	i	.	.	.	.	.
Cn1c(=O)n(Cc2ccco2)c(=N)c2c3c(sc21)CCC3	i	i	-7.1*	i	i	-184%*	i	-32%*	46%*	36%*	TRPC6 act conf=i
CC1CCN(Cc2c(C(=O)N/N=C/c3cc(Br)ccc3O)nnn2-c2nonc2N)CC1	i	i	i	i	i	.	.	.	.	.
CN(C(=O)Cn1nnc(-c2ccccc2)n1)C1CCS(=O)(=O)C1 (configuration not stated)	i	i	i	i	i	.	.	.	.	.
N=c1n(CCN2CCOCC2)c2ccccc2n1CC(=O)c1ccc(Cl)c(Cl)c1	i	i	i	i	i	.	.	.	.	.
O=C(NC1CCCC1)c1noc2c1CCCCC2	i	i	-8*	i	i	.	.	.	.	i	TRPC4 sel inh 2=i;TRPC4 spec=i;HEK293 MPD ctr 2-1=i;HEK293 MPD ctr-1=i;TRPC6 act conf=i
CC(C)n1c(=NC(=O)c2ccco2)c(C#N)cc2c(=O)n3ccccc3cc21	i	i	-6.1*	i	i	-86%*	i	-24%*	i	i	TRPC6 act conf=i
COc1ccc(-c2nc(NCCCN(C)C)c3ccccc3n2)cc1	i	i	-6.7*	i	i	.	.	.	.	85%*	TRPC4 sel inh 2=55%*;TRPC4 spec=-32%*;HEK293 MPD ctr 2-1=i;HEK293 MPD ctr-1=-387%*;TRPC6 act conf=i
COc1cc(CNCCc2ccc(S(N)(=O)=O)cc2)ccc1OCC(=O)NC1CCCCC1	i	12*	-12*	47*	i	i	i	i	i	i	TRPC6 act conf=i
COc1cccc(OCc2cc(C(=O)NCCN3CCCCC3CO)no2)c1 (configuration not stated)	i	i	i	i	i	.	.	.	.	.
N#Cc1cccc2c1-c1ccccc1/C2=N/NC(N)=S	i	i	i	i	i	.	.	.	.	.
Cc1ccc(-c2nnc(SCC(=O)NNC(=O)COc3cccc4ccccc34)n2C)cc1	i	i	i	i	i	.	.	.	.	.
O=C(COc1ccccc1)NCC(c1ccco1)N1CCN(c2ccccc2F)CC1 (configuration not stated)	i	i	-5.9*	i	i	141%*	i	32%*	46%*	64%*
Cc1cc(=O)[nH]c(N2CCN(C(=O)c3ccco3)CC2)n1	i	i	i	i	i	.	.	.	.	.
CN(C)CCCn1c(=O)n(Cc2ccco2)c(=O)c2c3c(sc21)CCCCC3	i	i	i	i	i	.	.	.	.	.
